Measured values collected from several papers.
Lines come from different studies, so protocols differ.
Target: Serine/threonine-protein kinase PAK 6 (PAK6, Homo sapiens, UniProt Q9NQU5)

| Structure (SMILES) | assay | conditions | remaining binding |
| --- | --- | --- | --- |
| CN(C)c1nccc(-c2cnc3ncccn23)n1 | binding | 1 µM | 98% |
| N#CC1(c2ccccn2)CCN(Cc2cc(C(=O)N3CCCC3)c(=O)n3ccccc23)CC1 | cell-free assay, competition with immobilised ligand | 1 µM | 100% |
| O=C(NCCCN1CCOCC1)c1ccc(Nc2nccc(-c3cc4ccccc4s3)n2)cc1 | binding, competition with immobilised ligand | 1 µM | 90% |
| CN(CCCC(F)(F)F)c1nccc(-c2cnn3ncccc23)n1 | binding | 1 µM | 100% |
| COc1cnc(Nc2cccc(S(N)(=O)=O)c2)nc1N1CCN(c2ccccc2)CC1 | binding, competition with immobilised ligand | 1 µM | 100% |
| c1cncc(-c2cccc(Nc3nccc(NC4CCCCC4)n3)c2)c1 | binding, competition with immobilised ligand | 10 µM | 60% |
| CS(=O)(=O)N1CCCC(NC(=O)[C@H](CCC2CCCCC2)NC(=O)c2ccc(CNC(=O)c3cnc4ccccn34)cc2)C1 (stereo partly drawn) | cell-free assay, competition with immobilised ligand | 0.1 µM | 100% |
| F[C@@H]1CCN(c2nccc(-c3cnn4ncccc34)n2)C1 | binding | 1 µM | 100% |
| O=C(NCC1CCOCC1)c1n[nH]cc1NC(=O)c1c(F)cccc1F | binding, competition with immobilised ligand | 1 µM | 86% |
| O=C(c1ccc(Nc2ncc(Cl)c(-c3ccc(Cl)s3)n2)cc1)N1CCC(N2CCCC2)CC1 | binding, competition with immobilised ligand | 1 µM | 52% |
| Nc1ncc2c(n1)-c1c([nH]c3ccc(C#CC4CC4)cc13)CCCC2 | binding, competition with immobilised ligand | 1 µM | 94% |
| O=C(c1ccc(Nc2ncc(Cl)c(-c3cc4ccccc4s3)n2)cc1)N1CCC(N2CCCC2)CC1 | binding, competition with immobilised ligand | 1 µM | 62% |
| CO[C@@H](C)c1c(Nc2ccc([C@@H](N(C)C(=O)C3CCS(=O)(=O)CC3)C(F)(F)F)cc2)cnc2cc(Cl)nn12 | cell-free assay, competition with immobilised ligand | 1 µM | 100% |
| CN(c1nccc(-c2cnn3ncccc23)n1)C1CC1 | binding | 1 µM | 100% |
| FC(F)(F)Oc1cccc(-c2cnc3ccc(-c4ccncc4)nn23)c1 | cell-free assay, competition with immobilised ligand | 5 µM | 53% |
| CNC(=O)Nc1ccc2c(c1)CC[C@@]21OC(=O)N(CC(=O)N(Cc2ccc(F)cc2)[C@@H](C)C(F)(F)F)C1=O | cell-free assay, competition with immobilised ligand | 1 µM | 91% |
| COc1cnc(Nc2cccc(S(N)(=O)=O)c2)nc1N1CCN(c2ccccc2)C(=O)C1 | binding, competition with immobilised ligand | 1 µM | 100% |
| C[C@H]1CCN(c2nccc(-c3cnn4ncccc34)n2)C1 | binding | 1 µM | 80% |
| CCCCN(CCCC)C(=O)CN1C[C@@H](c2cc(OC)c3c(c2)OCO3)[C@H](C(=O)O)[C@H]1CC(C)(C)CCC | cell-free assay, competition with immobilised ligand | 1 µM | 100% |
| c1cnn2ncc(-c3ccnc(N4CCC45COC5)n3)c2c1 | binding | 1 µM | 81% |
| CC1=C(C#N)[C@@H](c2ccc3[nH]nc(C)c3c2)C(C#N)=C(c2ccc(Cl)cc2)N1 | cell-free assay, competition with immobilised ligand | 1 µM | 100% |
